{"source": "ChEMBL document CHEMBL3227952", "about": "“Potential organ- or tumor-imaging agents. 18. Radioiodinated diamines and bisquaternaries” (J Med Chem, 1979)", "key": {"Adrenal [1]": {"system": "Adrenal", "experiment": "Drug uptake in Sprague-Dawley rat adrenal at 11.9 to 12.1 uCi, iv after 0.5 hrs by liquid scintillation counting", "assay_type": "ADME, organism-based, Adrenal gland", "details": "in vivo"}, "[2]": {"experiment": "Drug uptake in Sprague-Dawley rat bone marrow at 11.9 to 12.1 uCi, iv after 0.5 hrs by liquid scintillation counting", "assay_type": "ADME, organism-based", "details": "in vivo", "how_it_was_run": "(§1)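 Dosing was by tail vein under ether. Five rats were killed by exsanguination at each time. Organs were rinsed, blotted and weighed, with duplicate samples in cellulose acetate capsules. Samples were counted in a well-scintillation gamma counter at 87% efficiency. Results are % administered dose/g, mean ± SEM.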"}, "Brain [3]": {"system": "Brain", "experiment": "Drug uptake in Sprague-Dawley rat brain at 11.9 to 12.1 uCi, iv after 0.5 hrs by liquid scintillation counting", "assay_type": "ADME, organism-based", "details": "in vivo"}, "[4]": {"experiment": "Drug uptake in Sprague-Dawley rat diaphragm at 11.9 to 12.1 uCi, iv after 0.5 hrs by liquid scintillation counting", "assay_type": "ADME, organism-based", "details": "in vivo", "how_it_was_run": "as §1"}, "Duodenum [5]": {"system": "Duodenum", "experiment": "Drug uptake in Sprague-Dawley rat duodenum at 11.9 to 12.1 uCi, iv after 0.5 hrs by liquid scintillation counting", "assay_type": "ADME, organism-based", "details": "in vivo"}, "Heart [6]": {"system": "Heart", "experiment": "Drug uptake in Sprague-Dawley rat heart at 11.9 to 12.1 uCi, iv after 0.5 hrs by liquid scintillation counting", "assay_type": "ADME, organism-based", "details": "in vivo"}, "Kidney [7]": {"system": "Kidney", "experiment": "Drug uptake in Sprague-Dawley rat kidney at 11.9 to 12.1 uCi, iv after 0.5 hrs by liquid scintillation counting", "assay_type": "ADME, organism-based", "details": "in vivo"}, "Liver [8]": {"system": "Liver", "experiment": "Drug uptake in Sprague-Dawley rat liver at 11.9 to 12.1 uCi, iv after 0.5 hrs by liquid scintillation counting", "assay_type": "ADME, organism-based", "details": "in vivo", "how_it_was_run": "(§2)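 Five rats per time point were exsanguinated under ether. Organs were excised, rinsed, blotted and weighed. Duplicate samples were counted in a well-scintillation gamma counter (87% efficiency). Results are % administered dose/g, mean ± SEM.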"}, "Lung [9]": {"system": "Lung", "experiment": "Drug uptake in Sprague-Dawley rat lung at 11.9 to 12.1 uCi, iv after 0.5 hrs by liquid scintillation counting", "assay_type": "ADME, organism-based", "details": "in vivo"}, "Pancreas [10]": {"system": "Pancreas", "experiment": "Drug uptake in Sprague-Dawley rat pancreas at 11.9 to 12.1 uCi, iv after 0.5 hrs by liquid scintillation counting", "assay_type": "ADME, organism-based", "details": "in vivo", "how_it_was_run": "as §2"}, "Pituitary gland [11]": {"system": "Pituitary gland", "experiment": "Drug uptake in Sprague-Dawley rat pituitary at 11.9 to 12.1 uCi, iv after 0.5 hrs by liquid scintillation counting", "assay_type": "ADME, organism-based", "details": "in vivo"}, "Spleen [12]": {"system": "Spleen", "experiment": "Drug uptake in Sprague-Dawley rat spleen at 11.9 to 12.1 uCi, iv after 0.5 hrs by liquid scintillation counting", "assay_type": "ADME, organism-based", "details": "in vivo"}, "Thyroid gland [13]": {"system": "Thyroid gland", "experiment": "Drug uptake in Sprague-Dawley rat thyroid at 11.9 to 12.1 uCi, iv after 0.5 hrs by liquid scintillation counting", "assay_type": "ADME, organism-based", "details": "in vivo", "how_it_was_run": "as §2"}, "Testes [14]": {"system": "Testes", "experiment": "Drug uptake in Sprague-Dawley rat testes at 11.9 to 12.1 uCi, iv after 0.5 hrs by liquid scintillation counting", "assay_type": "ADME, organism-based, Testis", "details": "in vivo", "how_it_was_run": "as §2"}, "[15]": {"experiment": "Drug uptake in Sprague-Dawley rat dorsolateral prostate at 11.9 to 12.1 uCi, iv after 0.5 hrs by liquid scintillation counting", "assay_type": "ADME, organism-based, Prostate gland", "details": "in vivo"}, "[16]": {"experiment": "Drug uptake in Sprague-Dawley rat ventral prostate at 11.9 to 12.1 uCi, iv after 0.5 hrs by liquid scintillation counting", "assay_type": "ADME, organism-based, Prostate gland", "details": "in vivo"}, "Blood [17]": {"system": "Blood", "experiment": "Drug uptake in Sprague-Dawley rat blood at 11.9 to 12.1 uCi, iv after 0.5 hrs by liquid scintillation counting", "assay_type": "ADME, organism-based", "details": "in vivo"}, "Adrenal [18]": {"system": "Adrenal", "experiment": "Drug uptake in Sprague-Dawley rat adrenal at 11.9 to 12.1 uCi, iv after 2 hrs by liquid scintillation counting", "assay_type": "ADME, organism-based, Adrenal gland", "details": "in vivo", "how_it_was_run": "as §1"}, "[19]": {"experiment": "Drug uptake in Sprague-Dawley rat bone marrow at 11.9 to 12.1 uCi, iv after 2 hrs by liquid scintillation counting", "assay_type": "ADME, organism-based", "details": "in vivo"}, "Brain [20]": {"system": "Brain", "experiment": "Drug uptake in Sprague-Dawley rat brain at 11.9 to 12.1 uCi, iv after 2 hrs by liquid scintillation counting", "assay_type": "ADME, organism-based", "details": "in vivo"}, "[21]": {"experiment": "Drug uptake in Sprague-Dawley rat diaphragm at 11.9 to 12.1 uCi, iv after 2 hrs by liquid scintillation counting", "assay_type": "ADME, organism-based", "details": "in vivo"}, "Duodenum [22]": {"system": "Duodenum", "experiment": "Drug uptake in Sprague-Dawley rat duodenum at 11.9 to 12.1 uCi, iv after 2 hrs by liquid scintillation counting", "assay_type": "ADME, organism-based", "details": "in vivo, in the assay text read “gamma counting” for “liquid scintillation counting”", "how_it_was_run": "as §1"}, "Heart [23]": {"system": "Heart", "experiment": "Drug uptake in Sprague-Dawley rat heart at 11.9 to 12.1 uCi, iv after 2 hrs by liquid scintillation counting", "assay_type": "ADME, organism-based", "details": "in vivo, in the assay text read “gamma counting” for “liquid scintillation counting”", "how_it_was_run": "as §1"}, "Kidney [24]": {"system": "Kidney", "experiment": "Drug uptake in Sprague-Dawley rat kidney at 11.9 to 12.1 uCi, iv after 2 hrs by liquid scintillation counting", "assay_type": "ADME, organism-based", "details": "in vivo, in the assay text read “gamma counting” for “liquid scintillation counting”", "how_it_was_run": "as §2"}, "Liver [25]": {"system": "Liver", "experiment": "Drug uptake in Sprague-Dawley rat liver at 11.9 to 12.1 uCi, iv after 2 hrs by liquid scintillation counting", "assay_type": "ADME, organism-based", "details": "in vivo, in the assay text read “gamma counting” for “liquid scintillation counting”", "how_it_was_run": "as §2"}, "Lung [26]": {"system": "Lung", "experiment": "Drug uptake in Sprague-Dawley rat lung at 11.9 to 12.1 uCi, iv after 2 hrs by liquid scintillation counting", "assay_type": "ADME, organism-based", "details": "in vivo, in the assay text read “gamma counting” for “liquid scintillation counting”", "how_it_was_run": "as §2"}, "Pancreas [27]": {"system": "Pancreas", "experiment": "Drug uptake in Sprague-Dawley rat pancreas at 11.9 to 12.1 uCi, iv after 2 hrs by liquid scintillation counting", "assay_type": "ADME, organism-based", "details": "in vivo, in the assay text read “well-scintillation gamma counting” for “liquid scintillation counting”", "how_it_was_run": "as §2"}, "Pituitary gland [28]": {"system": "Pituitary gland", "experiment": "Drug uptake in Sprague-Dawley rat pituitary at 11.9 to 12.1 uCi, iv after 2 hrs by liquid scintillation counting", "assay_type": "ADME, organism-based", "details": "in vivo, in the assay text read “well-scintillation gamma counting” for “liquid scintillation counting”", "how_it_was_run": "as §2"}, "Spleen [29]": {"system": "Spleen", "experiment": "Drug uptake in Sprague-Dawley rat spleen at 11.9 to 12.1 uCi, iv after 2 hrs by liquid scintillation counting", "assay_type": "ADME, organism-based", "details": "in vivo, in the assay text read “well-scintillation gamma counting” for “liquid scintillation counting”", "how_it_was_run": "as §2"}, "Thyroid gland [30]": {"system": "Thyroid gland", "experiment": "Drug uptake in Sprague-Dawley rat thyroid at 11.9 to 12.1 uCi, iv after 2 hrs by liquid scintillation counting", "assay_type": "ADME, organism-based", "details": "in vivo, in the assay text read “well-scintillation gamma counting” for “liquid scintillation counting”", "how_it_was_run": "as §2"}, "Testes [31]": {"system": "Testes", "experiment": "Drug uptake in Sprague-Dawley rat testes at 11.9 to 12.1 uCi, iv after 2 hrs by liquid scintillation counting", "assay_type": "ADME, organism-based, Testis", "details": "in vivo, in the assay text read “well-scintillation gamma counting” for “liquid scintillation counting”", "how_it_was_run": "as §2"}, "[32]": {"experiment": "Drug uptake in Sprague-Dawley rat dorsolateral prostate at 11.9 to 12.1 uCi, iv after 2 hrs by liquid scintillation counting", "assay_type": "ADME, organism-based, Prostate gland", "details": "in vivo"}, "[33]": {"experiment": "Drug uptake in Sprague-Dawley rat ventral prostate at 11.9 to 12.1 uCi, iv after 2 hrs by liquid scintillation counting", "assay_type": "ADME, organism-based, Prostate gland", "details": "in vivo", "how_it_was_run": "as §2"}, "Blood [34]": {"system": "Blood", "experiment": "Drug uptake in Sprague-Dawley rat blood at 11.9 to 12.1 uCi, iv after 2 hrs by liquid scintillation counting", "assay_type": "ADME, organism-based", "details": "in vivo"}}, "data": [{"smiles": "CN(C)Cc1ccc(CN(C)C)c([125I])c1", "values": [{"measurement": "Drug uptake", "setting": "Adrenal [1]", "value": 2.287, "unit": "% ID/g"}, {"measurement": "Drug uptake", "setting": "[2]", "value": 0.483, "unit": "% ID/g"}, {"measurement": "Drug uptake", "setting": "Brain [3]", "value": 1.791, "unit": "% ID/g"}, {"measurement": "Drug uptake", "setting": "[4]", "value": 0.241, "unit": "% ID/g"}, {"measurement": "Drug uptake", "setting": "Duodenum [5]", "value": 1.053, "unit": "% ID/g"}, {"measurement": "Drug uptake", "setting": "Heart [6]", "value": 0.367, "unit": "% ID/g"}, {"measurement": "Drug uptake", "setting": "Kidney [7]", "value": 3.598, "unit": "% ID/g"}, {"measurement": "Drug uptake", "setting": "Liver [8]", "value": 1.069, "unit": "% ID/g"}, {"measurement": "Drug uptake", "setting": "Lung [9]", "value": 1.993, "unit": "% ID/g"}, {"measurement": "Drug uptake", "setting": "Pancreas [10]", "value": 0.737, "unit": "% ID/g"}, {"measurement": "Drug uptake", "setting": "Pituitary gland [11]", "value": 0.899, "unit": "% ID/g"}, {"measurement": "Drug uptake", "setting": "Spleen [12]", "value": 1.402, "unit": "% ID/g"}, {"measurement": "Drug uptake", "setting": "Thyroid gland [13]", "value": 5.001, "unit": "% ID/g"}, {"measurement": "Drug uptake", "setting": "Testes [14]", "value": 0.154, "unit": "% ID/g"}, {"measurement": "Drug uptake", "setting": "[15]", "value": 0.657, "unit": "% ID/g"}, {"measurement": "Drug uptake", "setting": "[16]", "value": 0.673, "unit": "% ID/g"}, {"measurement": "Drug uptake", "setting": "Blood [17]", "value": 0.05, "unit": "% ID/g"}, {"measurement": "Drug uptake", "setting": "Adrenal [18]", "value": 1.84, "unit": "% ID/g"}, {"measurement": "Drug uptake", "setting": "[19]", "value": 0.569, "unit": "% ID/g"}, {"measurement": "Drug uptake", "setting": "Brain [20]", "value": 1.255, "unit": "% ID/g"}, {"measurement": "Drug uptake", "setting": "[21]", "value": 0.114, "unit": "% ID/g"}, {"measurement": "Drug uptake", "setting": "Duodenum [22]", "value": 0.349, "unit": "% ID/g"}, {"measurement": "Drug uptake", "setting": "Heart [23]", "value": 0.174, "unit": "% ID/g"}, {"measurement": "Drug uptake", "setting": "Kidney [24]", "value": 2.225, "unit": "% ID/g"}, {"measurement": "Drug uptake", "setting": "Liver [25]", "value": 1.042, "unit": "% ID/g"}, {"measurement": "Drug uptake", "setting": "Lung [26]", "value": 1.065, "unit": "% ID/g"}, {"measurement": "Drug uptake", "setting": "Pancreas [27]", "value": 0.349, "unit": "% ID/g"}, {"measurement": "Drug uptake", "setting": "Pituitary gland [28]", "value": 0.684, "unit": "% ID/g"}, {"measurement": "Drug uptake", "setting": "Spleen [29]", "value": 1.511, "unit": "% ID/g"}, {"measurement": "Drug uptake", "setting": "Thyroid gland [30]", "value": 3.114, "unit": "% ID/g"}, {"measurement": "Drug uptake", "setting": "Testes [31]", "value": 0.163, "unit": "% ID/g"}, {"measurement": "Drug uptake", "setting": "[32]", "value": 0.614, "unit": "% ID/g"}, {"measurement": "Drug uptake", "setting": "[33]", "value": 0.588, "unit": "% ID/g"}, {"measurement": "Drug uptake", "setting": "Blood [34]", "value": 0.038, "unit": "% ID/g"}]}]}
